Experimental data: the array DNA melting data of Ke et al. (doi:10.1101/2024.01.08.574731)

What was measured:
[1] = folding enthalpy; higher = less favourable; fluorescence melt of hairpins on a sequencing array, two-state fit; settings: sodium 0.088 M
Procedure, shortened: (§1)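 Melting temperature and folding enthalpy were obtained by bootstrapped two-state fitting. Fits used Cy3 fluorescence of library hairpins with annealed Cy3 and quencher oligos on a sequenced MiSeq flow cell, imaged in 50 mM Na-HEPES pH 8.0, 25 mM NaCl in 2.5 °C steps up to 60 °C and normalised to pre-quench Cy3 and control constructs. Four replicates were combined by inverse-variance weighting, and fitted temperatures were raised by 9.35 °C to match UV melts.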

[2] = melting temperature; fluorescence melt of hairpins on a sequencing array, two-state fit, raised by 9.35 °C to match UV melts; settings: sodium 0.088 M
Procedure, shortened: as §1

Row | Sequence | folding enthalpy [1] [kcal/mol] | Tm [2] [°C]
1 | GATTACGGAAACGTAACC (.(((((....))))).) | -16.6 | 33.8
2 | GATTATGAAAATAATC ((((((....)))))) | -29.5 | 40.1
3 | GATTATGGAAACATAGTC ((.((((....)))).)) | -16.8 | 31.7
4 | GATTCAGGAAACCGAATC (((((.(....).))))) | -26.2 | 36
5 | GATTCAGGAAACTGAATC (((((((....))))))) | -36.9 | 55.7
6 | GATTCCCGAAAGGGTATC (((.(((....))).))) | -23.4 | 45.6
7 | GATTCCGAAAGGAATATC ((((((....)))..))) | -17.4 | 46.6
8 | GATTCCGGAAACAGAATC (((((.(....).))))) | -23.4 | 32.1
9 | GATTCCGGAAACGGAATC (((((((....))))))) | -42.5 | 64.7
10 | GATTCCGGAAACGGAGTC ((.((((....)))).)) | -23.8 | 47.6
11 | GATTCGCGAAAGCGATC (((.(((....)))))) | -11.6 | 44.5
12 | GATTCGCGAAAGCGCATC (((.(((....))).))) | -21.5 | 42.7
13 | GATTCGGGAAACCAAATC ((((.((....)).)))) | -22.3 | 30.1
14 | GATTCGGGAAACCGAGTC ((.((((....)))).)) | -28 | 46.7
15 | GATTCGGGAAACTGGATC (((.(.(....).).))) | -24.2 | 30.8
16 | GATTCTGGAAACAGGATC (((.(((....))).))) | -37.1 | 42.7
17 | GATTCTGGAAACGGAATC (((((.(....).))))) | -37.2 | 44.4
18 | GATTGACCGAAAGGTATC (((..(((....)))))) | -11.6 | 28.5
19 | GATTGAGGAAACTCGATC (((.(((....))).))) | -33.1 | 43.2
20 | GATTGAGGAAACTTGATC (((..((....))..))) | -7.66 | 22.4
21 | GATTGCCCGAAAGGGATC (((..(((....)))))) | -7.39 | 25.8
22 | GATTGCGCGAAAGCGATC (((..(((....)))))) | -9.1 | 32
23 | GATTGCGGAAACGCGATC (((.(((....))).))) | -30.7 | 57.5

Row | Sequence | folding enthalpy [1] [kcal/mol] | Tm [2] [°C]
24 | GATTGCGGAAACGTAGTC ((.(.((....)).).)) | -11.4 | 29.8
25 | GATTGCGGAAACGTGATC (((..((....))..))) | -30.6 | 40.7
26 | GATTGGCGAAAGCCCATC (((.(((....))).))) | -17 | 38.4
27 | GATTGGGCGAAAGCCATC (((..(((....)))))) | -8.31 | 26.8
28 | GATTGTGGAAACGCAATC (((((.(....).))))) | -35.5 | 47.2
29 | GATTTACGAAAGTAGATC (((.(((....))).))) | -29.5 | 41.9
30 | GATTTCCCGAAAGGGATC (((..(((....)))))) | -10.4 | 26.2
31 | GATTTCCGAAAGGAGATC (((.(((....))).))) | -34.3 | 46.8
32 | GATTTCGGAAACGAAGTC ((.((((....)))).)) | -23.8 | 39.3
33 | GATTTCGGAAACGAGATC (((.(((....))).))) | -30 | 41.6
34 | GATTTGGAAACAAATC ((((((....)))))) | -40.2 | 48.5
35 | GATTTGGGAAACCAGATC (((.(((....))).))) | -35.9 | 37.7
36 | GATTTGGGAAACTAAATC (((((.(....).))))) | -26.6 | 36.6
37 | GATTTTGGAAACAAAGTC ((.((((....)))).)) | -27.5 | 35.3
38 | GCAAACGAAAGTTAATGC ((((((....)))..))) | -14.7 | 30.6
39 | GCAAACGAAAGTTCTTGC ((((((....)))..))) | -10 | 31.7
40 | GCAAACGAAAGTTGTGC ((((((....))).))) | -22.6 | 43.4
41 | GCAAACGAAAGTTTTGC ((((((....))).))) | -28.5 | 49.4
42 | GCAAACGCGAAAGCGTGC (((..(((....)))))) | -13.7 | 55.7
43 | GCAAAGCGAAAGCAGTGC (((..((....))..))) | -14 | 44.7
44 | GCAAAGCGAAAGCGATGC (((..((....))..))) | -24.4 | 61.7
45 | GCAAAGGGAAACCCTTGC ((((.((....)).)))) | -29.5 | 46
